Legend:
Musca domestica [1] = assay: Insecticidal activity against housefly by contact assay; format: functional; set-up: concentration or dose not given beside the values
In short: (§1)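 Newly emerged houseflies were CO2-sedated and fed 10% sucrose for 2–4 h. Compound in DMSO with isopropanol was rolled to coat glass tubes and air-dried for 24–48 h, with a DMSO-only control. Twenty flies, sedated by refrigeration at 0–4 °C, were placed in each tube. Healthy, moribund and dead flies were counted after 24 h.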

[2] = biological target: GABA-A receptor; anion channel; assay: Binding affinity to mouse brain GABA receptor
In short: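 Displacement of [3H]EBOB (5.2 nM, 38 Ci/mmol) from neuronal membranes (0.5–1.0 mg/mL), housefly or mouse brain, in ice-cold 10 mM phosphate, 300 mM NaCl, pH 7.5. Compound added from DMSO. Membrane-free wells served as controls. Incubated 45 min at 24 °C, then filtered on polyethylenimine-soaked glass fiber and bound radioactivity counted. IC50 (50% of maximal inhibition) taken from 24–48 concentrations.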

Ctenocephalides felis [3] = assay: Insecticidal activity against cyclodiene resistant allele-homozygous serine S/S flea at 100 mM by contact assay; format: functional
In short: (§2)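 Contact vial assay with cat fleas of the cyclodiene-resistant homozygous serine (CO) or sensitive homozygous alanine (ARC) strain. Compound in DMSO was dried onto a glass-fiber disk for 24–48 h, and a DMSO-only disk was the control. Twenty newly emerged fleas, sedated at 0–4 °C, were sealed in each vial and held in the dark. Dead fleas were counted after 24 h, and percentage mortality was calculated.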

Ctenocephalides felis [4] = assay: Insecticidal activity against ARC sensitive homozygous alanine A/A flea at 100 mM by contact assay; format: functional; in short: as §2
[5] = (§3) Half life in mouse liver microsome; format: ADME; conditions: liver microsomes
Mus musculus [6] = species on record: Mus musculus; assay: Clearance in mouse; format: ADME, organism-based; conditions: in vitro
GABA receptor subunit = biological target: T1, GABA receptor subunit (Musca domestica, UniProt Q75NA5); assay: Displacement of [3H]EBOB from housefly neuronal membrane GABA receptor
T1 sequence (Q75NA5 whole entry): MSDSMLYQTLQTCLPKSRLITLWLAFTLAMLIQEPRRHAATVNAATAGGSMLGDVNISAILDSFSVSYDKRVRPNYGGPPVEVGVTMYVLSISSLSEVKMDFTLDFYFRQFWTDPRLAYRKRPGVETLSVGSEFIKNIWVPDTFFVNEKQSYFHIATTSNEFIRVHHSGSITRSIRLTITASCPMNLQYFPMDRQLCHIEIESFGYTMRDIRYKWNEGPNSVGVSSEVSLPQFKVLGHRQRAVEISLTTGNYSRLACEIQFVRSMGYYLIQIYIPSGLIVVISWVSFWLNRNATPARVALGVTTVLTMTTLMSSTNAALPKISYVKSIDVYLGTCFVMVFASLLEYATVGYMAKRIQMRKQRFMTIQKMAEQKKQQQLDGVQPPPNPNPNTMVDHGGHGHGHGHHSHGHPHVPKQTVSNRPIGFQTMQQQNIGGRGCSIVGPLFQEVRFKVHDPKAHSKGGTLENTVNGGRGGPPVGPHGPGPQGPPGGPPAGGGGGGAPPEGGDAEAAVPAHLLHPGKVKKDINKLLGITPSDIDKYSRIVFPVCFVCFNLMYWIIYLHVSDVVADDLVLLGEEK
In short: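 Housefly neuronal membranes (0.5–1.0 mg/mL in added buffer) with 5.2 nM [3H]EBOB in ice-cold 10 mM phosphate, 300 mM NaCl, pH 7.5; DMSO compound solutions. Incubated 45 min at 24 °C, then filtered on polyethylenimine-soaked glass fiber; bound radioactivity counted. Membrane-free wells served as controls. Actives were retested at 24–48 final concentrations, and IC50 was taken at 50% of maximal inhibition.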

Ctenocephalides felis [7] = assay: Insecticidal activity against cyclodiene resistant allele-homozygous serine S/S flea by contact assay; format: functional; in short: as §2
Canis familiaris [8] = species on record: Canis familiaris; assay: (§4) Half life in dog liver microsome; format: ADME, Canis lupus familiaris; conditions: microsomes
[9] = Selectivity for housefly GABA receptor over mouse GABA receptor
Canis familiaris [10] = species on record: Canis familiaris; assay: Clearance in dog; format: ADME, organism-based, Canis lupus familiaris; conditions: in vitro
Ctenocephalides felis [11] = assay: Insecticidal activity against heterozygous S/A flea by contact assay; format: functional
Musca domestica [12] = assay: Insecticidal activity against housefly at 100 mM by contact assay; format: functional; conditions: for LC50: Musca domestica, read-out: LD50 (the source's name); in short: as §1
Mus musculus [13] = species on record: Mus musculus; assay: as §3; format: ADME; conditions: microsomes
[14] = as §4; format: ADME, Canis lupus familiaris; conditions: liver microsomes
[15] = read-out: LD50 (the source's name)

| Compound | Activity (Musca domestica [1]) | IC50 [2] | Activity (Ctenocephalides felis [3]) | Activity (Ctenocephalides felis [4]) | IC50 (GABA receptor subunit) | LC50 (Ctenocephalides felis [7]; [15]) | selectivity ratio [9] | also measured |
| --- | --- | --- | --- | --- | --- | --- | --- | --- |
| COC1CC(F)(F)c2nn(-c3c(Cl)cc(C(F)(F)F)cc3Cl)cc21 (stereo unspecified) | 22% | 3.7 µM | 3% | 100% | – | – | – | – |
| COC1(C)c2cn(-c3c(Cl)cc(C(F)(F)F)cc3Cl)nc2CC1F (stereo unspecified) | – | 12 µM | – | 100% | 0.1 µM | 1800 µM | 120 | half-life [5]: 2.42 h; CL (Mus musculus [6]): 34.1 pmol/min/mg; T1/2 (Canis familiaris [8]): Stable; CL (Canis familiaris [10]): Stable |
| FC(F)(F)c1cc(Cl)c(-n2cc3c(n2)CCC3)c(Cl)c1 | – | 1.6 µM | – | 100% | – | – | 19 | LC50 (Ctenocephalides felis [7]; read-out: LC50): 8000 µM; LC50 (Ctenocephalides felis [11]): 7000 µM; Activity (Musca domestica [12]): 30% |
| FC1c2nn(-c3c(Cl)cc(C(F)(F)F)cc3Cl)cc2C(F)(F)C1F (stereo unspecified) | – | 0.175 µM | – | 100% | – | < 500 µM | – | LC50 (Musca domestica [12]): 400 µM |
| CC1CCc2nn(-c3c(Cl)cc(C(F)(F)F)cc3Cl)cc21 (stereo unspecified) | – | 3.8 µM | – | 100% | 0.03 µM | – | 126 | LC50 (Ctenocephalides felis [7]; read-out: LC50): 10000 µM; LC50 (Ctenocephalides felis [11]): 3000 µM; Activity (Musca domestica [12]): 10% |
| O=C1CC(F)(F)c2nn(-c3c(Cl)cc(C(F)(F)F)cc3Cl)cc21 | 6% | – | 1% | 40% | – | – | – | – |
| FC(F)(F)c1cc(Cl)c(-n2cc3c(n2)C(F)(F)CC3)c(Cl)c1 | – | 2.8 µM | – | 100% | – | 15000 µM | – | – |
| FC1CCc2nn(-c3c(Cl)cc(C(F)(F)F)cc3Cl)cc21 (stereo unspecified) | 7% | > 10 µM | 36% | – | 1.7 µM | – | > 5 | – |
| FC1Cc2nn(-c3c(Cl)cc(C(F)(F)F)cc3Cl)cc2C1(F)F (stereo unspecified) | 100% | 1 µM | – | 100% | < 0.1 µM | 1000 µM | > 10 | half-life [5]: 1.08 h; CL (Mus musculus [6]): 109.2 pmol/min/mg; T1/2 (Canis familiaris [8]): Stable; CL (Canis familiaris [10]): Stable |
| CC1(F)CC(F)(F)c2nn(-c3c(Cl)cc(C(F)(F)F)cc3Cl)cc21 (stereo unspecified) | 16.7% | > 10 µM | 3% | 100% | – | – | – | – |
| FC(F)(F)c1cc(Cl)c(-n2cc3c(n2)CCC3(F)F)c(Cl)c1 | – | 1 µM | – | 100% | > 0.1 µM | 1000 µM | < 10 | LC50 (Musca domestica [12]): 88000 µM |
| CC1(O)c2cn(-c3c(Cl)cc(C(F)(F)F)cc3Cl)nc2CC1(F)F (stereo unspecified) | 72% | 2.3 µM | – | 100% | – | 10000 µM | 23 | T1/2 (Mus musculus [13]): Stable; CL (Mus musculus [6]): Stable; half-life [14]: 8.45 h; CL (Canis familiaris [10]): 296.9 pmol/min/mg |
| FC(F)(F)c1cc(Cl)c(-n2cc3c(n2)CC(F)(F)C3(F)F)c(Cl)c1 | – | 0.05 µM | – | 100% | < 0.1 µM | < 500 µM | > 0.5 | – |
| FC(F)(F)c1cc(Cl)c(-n2cc3c(n2)C(F)(F)CC3(F)F)c(Cl)c1 | 93.9% | 0.3 µM | 60.7% | 100% | 0.074 µM | – | 4 | – |
| FC1CCc2cn(-c3c(Cl)cc(C(F)(F)F)cc3Cl)nc21 (stereo unspecified) | 85% | 2.9 µM | – | 95% | 0.29 µM | 11000 µM | 10 | – |
| FC1(F)Cc2cn(-c3c(Cl)cc(C(F)(F)F)cc3Cl)nc2C1 | 87.9% | 0.175 µM | – | 100% | 0.2 µM | 2000 µM | 1 | – |
| FC1Cc2cn(-c3c(Cl)cc(C(F)(F)F)cc3Cl)nc2C1F (stereo unspecified) | – | 1 µM | – | 100% | 0.2 µM | – | 5 | half-life [5]: 0.373 h; CL (Mus musculus [6]): 255.1 pmol/min/mg; T1/2 (Canis familiaris [8]): Stable; CL (Canis familiaris [10]): Stable; LC50 (Musca domestica [12]): 79000 µM |
| O=C1c2cn(-c3c(Cl)cc(C(F)(F)F)cc3Cl)nc2CC1(F)F | 6% | – | 1% | 40% | – | – | – | – |
| O=C1CCc2nn(-c3c(Cl)cc(C(F)(F)F)cc3Cl)cc21 | – | 20 µM | – | 16.5% | 0.47 µM | – | 42 | LC50 (Musca domestica [12]): 81000 µM |
| O=C1c2cn(-c3c(Cl)cc(C(F)(F)F)cc3Cl)nc2CC1F (stereo unspecified) | 57.5% | 3.2 µM | 10.8% | 95.4% | 0.32 µM | – | 10 | – |
| CC1(O)c2cn(-c3c(Cl)cc(C(F)(F)F)cc3Cl)nc2C(F)C1F (stereo unspecified) | 100% | > 10 µM | – | 100% | – | 5000 µM | > 28 | – |
